Laboratory results published in ChEMBL document CHEMBL4619820, “Development of Novel AKR1C3 Inhibitors as New Potential Treatment for Castration-Resistant Prostate Cancer” (J Med Chem, 2020).
Positions count from the first letter of the chain named. Active and inactive are the calls of the source. The rule behind the calls is not given here.

What was measured:
[1] = biological target: T1, Aldo-keto reductase family 1 member C3 (Homo sapiens, UniProt P42330); assay: Inhibition of recombinant AKR1C3 (unknown origin) assessed as reduction in S-tetralol-induced dehydrogenase activity by measuring NADPH level
T1 sequence (P42330 whole entry): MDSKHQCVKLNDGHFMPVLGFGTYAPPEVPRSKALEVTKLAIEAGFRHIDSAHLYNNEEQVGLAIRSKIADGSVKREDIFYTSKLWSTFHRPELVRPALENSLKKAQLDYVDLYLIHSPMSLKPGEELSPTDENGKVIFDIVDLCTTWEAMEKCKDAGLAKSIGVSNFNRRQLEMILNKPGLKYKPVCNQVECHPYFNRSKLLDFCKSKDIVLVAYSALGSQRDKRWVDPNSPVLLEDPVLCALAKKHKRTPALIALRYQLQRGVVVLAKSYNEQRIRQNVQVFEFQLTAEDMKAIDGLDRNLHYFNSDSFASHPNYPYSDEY

PC-3 [2] = assay: Inhibition of cell proliferation of human PC3 cells over-expressing AKR1C3 at 1 uM incubated for 72 hrs by alamar blue assay; assay type: functional, cell-based
[3] = biological target: T2, Androgen receptor (Homo sapiens) (UniProt P10275); assay: Agonistic activity at AR in human 22Rv1 cells assessed as effect on cell number at 1 nM by CCK8 assay; assay type: cell-based; details: CWR22R
T2 sequence (whole entry): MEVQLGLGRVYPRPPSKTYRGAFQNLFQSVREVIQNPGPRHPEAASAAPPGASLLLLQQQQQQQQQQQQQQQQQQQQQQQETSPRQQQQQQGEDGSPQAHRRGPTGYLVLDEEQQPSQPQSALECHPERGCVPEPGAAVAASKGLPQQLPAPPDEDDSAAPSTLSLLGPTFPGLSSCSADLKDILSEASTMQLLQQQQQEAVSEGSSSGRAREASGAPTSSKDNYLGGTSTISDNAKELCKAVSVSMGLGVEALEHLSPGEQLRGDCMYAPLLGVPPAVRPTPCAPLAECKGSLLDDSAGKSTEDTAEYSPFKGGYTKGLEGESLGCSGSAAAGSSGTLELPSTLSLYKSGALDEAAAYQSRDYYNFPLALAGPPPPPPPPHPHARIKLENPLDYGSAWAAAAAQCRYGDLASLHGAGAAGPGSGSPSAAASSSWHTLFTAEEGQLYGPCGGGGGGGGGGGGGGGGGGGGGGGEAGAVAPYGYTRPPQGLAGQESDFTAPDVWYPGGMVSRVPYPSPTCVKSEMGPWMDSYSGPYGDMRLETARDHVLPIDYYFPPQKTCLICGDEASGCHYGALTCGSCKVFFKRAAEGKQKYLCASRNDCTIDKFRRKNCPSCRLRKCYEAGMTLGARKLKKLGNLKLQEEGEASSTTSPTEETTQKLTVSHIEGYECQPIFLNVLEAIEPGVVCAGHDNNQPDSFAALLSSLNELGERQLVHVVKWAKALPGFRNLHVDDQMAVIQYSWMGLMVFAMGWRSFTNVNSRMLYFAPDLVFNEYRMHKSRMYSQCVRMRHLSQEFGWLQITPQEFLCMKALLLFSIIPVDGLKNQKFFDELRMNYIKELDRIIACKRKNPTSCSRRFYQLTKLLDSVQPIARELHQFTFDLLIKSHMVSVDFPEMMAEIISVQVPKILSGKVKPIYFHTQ

[4] = biological target: T3, Carbonyl reductase [NADPH] 1 (Homo sapiens, UniProt P16152); assay: Inhibition of CBR1 (unknown origin)
T3 sequence (P16152 whole entry): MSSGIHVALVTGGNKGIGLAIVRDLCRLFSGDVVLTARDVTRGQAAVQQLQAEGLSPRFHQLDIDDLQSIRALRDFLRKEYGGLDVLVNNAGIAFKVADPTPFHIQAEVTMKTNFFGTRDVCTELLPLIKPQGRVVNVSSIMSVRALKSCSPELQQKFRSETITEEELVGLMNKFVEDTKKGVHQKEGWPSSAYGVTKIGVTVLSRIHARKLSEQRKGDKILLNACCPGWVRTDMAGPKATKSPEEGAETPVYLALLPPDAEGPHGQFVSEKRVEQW

Homo sapiens [5] = organism: Homo sapiens; assay: Ratio of IC50 for inhibition of recombinant AKR1C2 (unknown origin) inhibition of recombinant AKR1C3 (unknown origin)
Homo sapiens [6] = organism: Homo sapiens; assay: Ratio of IC50 for inhibition of recombinant AKR1C1 (unknown origin) inhibition of recombinant AKR1C3 (unknown origin)
[7] = biological target: T4, Aldo-keto reductase family 1 member C2 (Homo sapiens, UniProt P52895); assay: Inhibition of recombinant AKR1C2 (unknown origin) assessed as reduction in S-tetralol-induced dehydrogenase activity by measuring NADPH level
T4 sequence (P52895 whole entry): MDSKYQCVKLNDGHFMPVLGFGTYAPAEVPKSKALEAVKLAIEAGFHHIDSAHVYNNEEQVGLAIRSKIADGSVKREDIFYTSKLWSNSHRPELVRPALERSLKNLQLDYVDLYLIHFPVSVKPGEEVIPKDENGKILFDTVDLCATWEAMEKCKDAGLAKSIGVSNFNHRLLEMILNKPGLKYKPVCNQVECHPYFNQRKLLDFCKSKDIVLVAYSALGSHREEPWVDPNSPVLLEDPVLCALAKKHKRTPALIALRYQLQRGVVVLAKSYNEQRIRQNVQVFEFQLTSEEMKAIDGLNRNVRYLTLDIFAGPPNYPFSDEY

Homo sapiens [8] = organism: Homo sapiens; assay: Ratio of IC50 for inhibition of CBR1 (unknown origin) inhibition of recombinant AKR1C3 (unknown origin)
Homo sapiens [9] = organism: Homo sapiens; assay: Ratio of IC50 for inhibition of recombinant AKR1C4 (unknown origin) inhibition of recombinant AKR1C3 (unknown origin)
[10] = biological target: T5, Aldo-keto reductase family 1 member C1 (Homo sapiens, UniProt Q04828); assay: Inhibition of recombinant AKR1C1 (unknown origin) assessed as reduction in S-tetralol-induced dehydrogenase activity by measuring NADPH level
T5 sequence (Q04828 whole entry): T4 sequence (P52895 whole entry) with V38T, H47R, V54L, S87C, M151V, H170R, L172Q

[11] = biological target: T6, Aldo-keto reductase family 1 member C4 (Homo sapiens, UniProt P17516); assay: Inhibition of recombinant AKR1C4 (unknown origin) assessed as reduction in S-tetralol-induced dehydrogenase activity by measuring NADPH level
T6 sequence (P17516 whole entry): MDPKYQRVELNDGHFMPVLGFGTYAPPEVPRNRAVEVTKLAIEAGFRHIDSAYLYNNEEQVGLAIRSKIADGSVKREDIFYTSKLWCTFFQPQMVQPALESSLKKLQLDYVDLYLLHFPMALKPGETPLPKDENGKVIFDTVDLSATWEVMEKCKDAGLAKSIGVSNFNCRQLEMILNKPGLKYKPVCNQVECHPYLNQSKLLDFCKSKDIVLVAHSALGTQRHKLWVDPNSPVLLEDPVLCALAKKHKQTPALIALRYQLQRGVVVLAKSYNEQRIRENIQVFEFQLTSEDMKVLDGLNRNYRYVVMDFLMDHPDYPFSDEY

CWR22R [12] = assay: Inhibition of TMPRSS2 mRNA expression in human 22Rv1 cells at 10 uM pre-incubated for 2 hrs before pregnenolone stimulation for 24 hrs by RT-qPCR analysis; assay type: functional, cell-based
Procedure, shortened: (§1)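 22Rv1 cells pretreated 2 h with test agents, then stimulated 24 h with 20 nM pregnenolone; AR, TMPRSS2 and PSA mRNA measured by RT-qPCR, given as ratio to pregnenolone-free control.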

CWR22R [13] = assay: Inhibition of PSA mRNA expression in human 22Rv1 cells at 10 uM pre-incubated for 2 hrs before pregnenolone stimulation for 24 hrs by RT-qPCR analysis; assay type: functional, cell-based; procedure, shortened: as §1
CWR22R [14] = assay: Inhibition of AR mRNA expression in human 22Rv1 cells at 10 uM pre-incubated for 2 hrs before pregnenolone stimulation for 24 hrs by RT-qPCR analysis; assay type: functional, cell-based; procedure, shortened: as §1
CWR22R [15] = assay: Inhibition of pregnenolone-induced cell proliferation of human 22Rv1 cells at 10 uM pre-incubated for 2 hrs before pregnenolone stimulation for 72 hrs by alamar blue assay; assay type: functional, cell-based
Procedure, shortened: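 22Rv1 cells (AKR1C3- and AR-expressing) pretreated 2 h with agents, then cultured 72 h with 20 nM pregnenolone; viable cell number given as percent of pregnenolone-free control.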

PC-3 [16] = details: Homo sapiens, at 10 µM

Row | Compound | IC50 [1] [nM] | Activity [3] | also measured
1 | N=c1oc2ccc(O)cc2cc1C(=O)Nc1ccc(F)cc1 | > 10000 |  | 
2 | CC(C)c1ccccc1NC(=O)c1cc2cccc(O)c2oc1=N | 30 |  | 
3 | N=c1oc2cc(O)ccc2cc1C(=O)Nc1ccc(F)cc1 | > 10000 |  | 
4 | COC[C@H]1OC(=O)c2coc3c2[C@@]1(C)C1=C(C3=O)[C@@H]2CCC(=O)[C@@]2(C)C[C@H]1OC(C)=O |  |  | inhibition (PC-3 [2]): Active
5 | N=c1oc2c(O)cccc2cc1C(=O)Nc1ccc(Cl)cc1 | 52 | inactive | 
6 | N=c1oc2c(O)cccc2cc1C(=O)Nc1ccccc1Cl | 56 | inactive | IC50 [4]: 34 nM; Ratio IC50 (Homo sapiens [5]): > 180; Ratio IC50 (Homo sapiens [6]): > 180; IC50 [7]: > 10000 nM; Ratio IC50 (Homo sapiens [8]): 0.6; Ratio IC50 (Homo sapiens [9]): > 180; IC50 [10]: > 10000 nM; IC50 [11]: > 10000 nM
7 | Cc1cccc(NC(=O)c2cc3cccc(O)c3oc2=N)c1 | 55 |  | 
8 | COc1cccc2cc(C(=O)Nc3ccc(F)cc3)c(=N)oc12 | > 10000 |  | 
9 | N=c1oc2c(O)cccc2cc1C(=O)Nc1cccc(C(F)(F)F)c1 | 50 |  | 
10 | N=c1oc2c(O)cccc2cc1C(=O)Nc1ccc(O)cc1 | > 10000 | inactive | 
11 | N=c1oc2c(O)cccc2cc1C(=O)Nc1ccccc1 | 36 | inactive | 
12 | N=c1oc2c(O)cccc2cc1C(=O)Nc1cc(F)c(F)c(F)c1 | 47 | inactive | 
13 | N=c1oc2c(O)cccc2cc1C(=O)Nc1cccc(O)c1 | 60 | inactive | 
14 | N=c1oc2c(O)cccc2cc1C(=O)Nc1ccc(C(F)(F)F)cc1C(F)(F)F | 58 |  | 
15 | N=c1oc2cccc(O)c2cc1C(=O)Nc1ccc(F)cc1 | 370 |  | 
16 | N=c1oc2c(O)cccc2cc1C(=O)Nc1cccc(F)c1 | 29 | inactive | IC50 [4]: 370 nM; Ratio IC50 (Homo sapiens [5]): > 340; Ratio IC50 (Homo sapiens [6]): > 340; IC50 [7]: > 10000 nM; Ratio IC50 (Homo sapiens [8]): 13; Ratio IC50 (Homo sapiens [9]): > 340; IC50 [10]: > 10000 nM; IC50 [11]: > 10000 nM
17 | N=c1oc2c(O)cccc2cc1C(=O)Nc1cccc(Cl)c1 | 46 | inactive | IC50 [4]: 120 nM; Ratio IC50 (Homo sapiens [5]): > 220; Ratio IC50 (Homo sapiens [6]): > 220; IC50 [7]: > 10000 nM; Ratio IC50 (Homo sapiens [8]): 3; Ratio IC50 (Homo sapiens [9]): > 220; IC50 [10]: > 10000 nM; IC50 [11]: > 10000 nM
18 | N=c1oc2c(O)cccc2cc1C(=O)Nc1ccc(F)c(F)c1 | 220 | inactive | 
19 | CC(C)C(=O)Nc1ccc([N+](=O)[O-])c(C(F)(F)F)c1 |  |  | inhibition (CWR22R [12]): Active; inhibition (CWR22R [13]): Active; inhibition (CWR22R [14]): Active; inhibition (CWR22R [15]): Active
20 | CC(C)c1cccc(NC(=O)c2cc3cccc(O)c3oc2=N)c1 | 47 |  | 
21 | CCc1ccccc1NC(=O)c1cc2cccc(O)c2oc1=N | 21 | inactive | 
22 | Cc1ccccc1NC(=O)c1cc2cccc(O)c2oc1=N | 52 |  | 
23 | N=c1oc2c(O)cccc2cc1C(=O)Nc1ccc(C(F)(F)F)cc1 | 24 |  | 
24 | N=c1oc2c(O)cccc2cc1C(=O)Nc1ccccc1O | > 10000 | inactive | 
25 | N=c1oc2c(O)cccc2cc1C(=O)Nc1ccccc1C(F)(F)F | 20 |  | IC50 [4]: 75 nM; Ratio IC50 (Homo sapiens [5]): > 500; Ratio IC50 (Homo sapiens [6]): > 500; IC50 [7]: > 10000 nM; Ratio IC50 (Homo sapiens [8]): 4; Ratio IC50 (Homo sapiens [9]): > 500; IC50 [10]: > 10000 nM; IC50 [11]: > 10000 nM
26 | CCc1ccc(NC(=O)c2cc3cccc(O)c3oc2=N)cc1 | 45 | inactive | 
27 | N#CC(=C(/N)Sc1ccccc1N)/C(C#N)=C(\N)Sc1ccccc1N |  |  | inhibition (PC-3 [16]): inactive
28 | N=c1oc2c(O)cccc2cc1C(=O)Nc1ccccc1F | 64 | inactive | 
